# procasp7 counter – procaspase-7 activators, primary screen, counter-screen for procaspase-3 activator project, biochemical, absorbance, HTS, human; AID 463210, 2010; activation, % at 8.5 µM; 0.093% of 330,000 active; recombinant procaspase-7, Ac-DEVD-pNA absorbance 405 nm; D23A/D198A/D206A triple mutant, cannot self-cleave; scale: DMSO 0, 5 µM enzyme 100;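 active means percent activation above the screen-wide mean plus 3 SD, cut at about 25% in these data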
#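 System: Uncleavable procaspase-7 mutant enzyme; Amount: 2 µM procaspase-7 mutant as dispensed; Schedule: 1 h compound preincubation, 2 h substrate cleavage, 25 °C; Measured by: 405 nm absorbance of p-nitroaniline; Evaluation: percent activation from buffer-corrected 0–120 min absorbance change; Control set: low DMSO alone, high DMSO plus 5 µM PC-7.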
# MsrA act – bovine MsrA enzyme activators, primary screen, biochemical, absorbance, HTS; Methionine sulfoxide reductase A (Bos taurus); purified bovine MsrA, absorbance read-out; AID 602163, 2012; 0.3% of 360,000 active; activation, % at 10.6 µM; in the data active means activation above about 7.5%;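 further: 0% = vehicle and 100% = reference activator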
# procasp3 activ – activators of human procaspase-3 D3A mutant, primary screen, biochemical, absorbance, PC-3 D3A mutant, single concentration; Caspase-3 (Homo sapiens), P42574; recombinant procaspase-3 D3A, Ac-DEVD-pNA absorbance 405 nm; activation, % at 8.5 µM; 0.11% of 330,000 active;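 active means activation above the mean of all tested compounds plus 3 SD, cut at about 21% in these data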;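 further: 0% = DMSO alone and 100% = DMSO wells spiked with extra 5 µM PC-3 D3A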
# Target sequence (P42574 whole entry D9A/D28A/D175A): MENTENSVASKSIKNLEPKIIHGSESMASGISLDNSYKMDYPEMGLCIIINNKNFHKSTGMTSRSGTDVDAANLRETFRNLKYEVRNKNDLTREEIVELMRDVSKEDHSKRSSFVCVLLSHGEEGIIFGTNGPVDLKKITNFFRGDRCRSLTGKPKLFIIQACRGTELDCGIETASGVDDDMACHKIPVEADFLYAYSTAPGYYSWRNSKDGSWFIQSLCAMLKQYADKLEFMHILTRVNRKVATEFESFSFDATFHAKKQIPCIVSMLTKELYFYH
#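 Compound: 8.5 µM single point, 0.8% DMSO / Material: Autoprocessing-dead procaspase-3 D3A mutant enzyme / Timing: 1 h preincubation plus 2 h reaction at 25 °C / Medium: Zinc-free HEPES/NaCl buffer with 0.01% Triton X-100 at pH 7.4 / Technique: 405 nm absorbance of p-nitroaniline, reads at 0 and 120 min / Repeats: one well per compound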
# MsrA inh – bovine MsrA enzyme inhibitors, primary screen, biochemical, absorbance, HTS; inhibition, % at 15.5 µM; Methionine sulfoxide reductase A (Bos taurus); 0.75% of 360,000 active; AID 651718, 2012; purified bovine MsrA, absorbance read-out;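 further: 0% = vehicle wells with enzyme and 100% = reference inhibitor wells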
# MsrA conf – bovine MsrA inhibitors, retest, confirmation, biochemical, absorbance, HTS; 41% of 2,300 active; purified bovine MsrA, absorbance read-out; inhibition, % at 15.5 µM; shares compounds with MsrA inh;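 further: coupled to thioredoxin reductase with NADPH and selenocystamine and DMSO as substrate; 0% = vehicle only and 100% = full effect of reference inhibitor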
# * hit, by the source's call; x = not tested or not shown. Most compounds without a hit are left out; they make up all but 1.2% or so of the library. Unless noted, no stated cut-off is given here; in the data, active means inhibition above about 4.5%; inactive means the rest.
SMILES,procasp7 counter,MsrA act,procasp3 activ,MsrA inh,MsrA conf
NC(=O)c1ncn([C@@H]2O[C@H](C(=O)N[C@H](Cc3ccccc3)C(=O)N3CCN(CC(=O)Nc4ccccn4)CC3)[C@@H](O)[C@H]2O)n1,x,x,x,-0.5,x
COCCNC(=O)/C(C#N)=C/c1ccc(C)o1,-7.4,-14.7,-10.1,6.8*,3.1
COc1ccc(N2C(=O)c3n[nH]c(C)c3C2c2ccccc2)cc1 (stereo not given),x,x,x,-2.2,x
CCN(CC)c1ccc(/C=N/NS(=O)(=O)c2cccc([N+](=O)[O-])c2)cc1,-22.1,-6.7,-20.7,5.4*,3.3
COc1ccc(OC)c(S(=O)(=O)NCC2CCN(C(=O)C(=O)c3cc4ccccc4o3)CC2)c1,x,x,x,1.0,x
C=CCN1C(=O)c2n[nH]c(COC)c2C1c1ccc(F)cc1 (stereo not given),x,x,x,0.1,x
O=c1oc2ccccc2c2c1cnc1ccccc12,3.7,-1.9,-0.7,15.7*,15.0*
CC(C)[C@H](NC(=O)CC1CCCC1)C(=O)N1CCC[C@H]1C(=O)NCc1ccccc1,x,x,x,-1.0,x
N/C(=N\N=C\c1cccc(O)c1)c1nonc1N,2.4,-2.4,4.3,6.0*,3.5
NC(=O)c1c(N)[nH]c(C(=O)c2ccccc2)c1-c1ccccc1,x,x,x,2.1,x
Cn1c(=O)[nH]c(Nc2ccccc2)c([N+](=O)[O-])c1=O,-10.5,-7.5,-3.1,6.4*,4.0
COc1ccc(-c2cc(NC=O)c3ncc(-c4cccc(C(=O)NCCN(C)C)c4)n3c2)cc1,x,-0.2,x,11.4*,0.6
COc1cccc(-n2c(=O)c3ccccc3n3c(=S)[nH]nc23)c1,-6.6,2.7,-3.8,1.7,x
Cc1cccc(C(=O)Nc2cc(Cl)ccc2-n2cncn2)c1[N+](=O)[O-],-5.5,-4.7,1.3,7.3*,4.8*
Cc1ccc(/C=N/NC(=O)c2c[nH]c3ccccc23)s1,2.5,-10.0,4.4,3.9,x
Nc1ncnc2c1ncn2[C@@H]1O[C@H](C(=O)N[C@@H](CCc2ccccc2)C(=O)N2CCN(C(=O)N3CCOCC3)CC2)[C@@H](O)[C@H]1O,x,x,x,0.4,x
COCc1[nH]nc2c1C(c1cccc(C(F)(F)F)c1)N(c1ccc(OC)cc1)C2=O (stereo not given),x,x,x,-0.7,x
Cc1nn(Cc2ccc(Cl)cc2)c(=O)n1N(C)c1ncc(C(F)(F)F)cc1Cl,-3.3,-2.8,-4.8,15.0*,12.7*
CCOC(=O)N1CCN(C(=O)C[C@H]2C[C@@]3(C(=O)OC)C(=C[C@H](COCc4ccccc4)O[C@@H]3C)N(CCC3=CCCCC3)C2=O)CC1,x,x,x,-0.8,x
N#Cc1c(-c2ccccc2)[nH]c(=S)[nH]c1=O,4.0,5.8,-0.4,5.0*,3.4
Cc1ccccc1Cn1c2ccccc2c2cnn(CC(=O)NCc3ccccn3)c(=O)c21,3.0,-3.9,5.7,2.1,x
CC(Cc1ccccc1)=NNc1ccc([N+](=O)[O-])cc1[N+](=O)[O-],x,-1.4,x,-1.0,x
COc1cc(/C=N/N=C2/SCC(=O)N2c2ccc(O)cc2)ccc1O,9.6,-6.2,2.2,5.6*,4.6*
Cc1ccc(OC(=O)N(C)C[C@H]2OCc3cn(nn3)CCCC(=O)N([C@@H](C)CO)C[C@@H]2C)cc1,x,x,x,0.8,x
CC(/C=C/c1ccc2c(c1)OCO2)=N\NC(=O)C(O)c1ccccc1 (stereo not given),-11.0,-5.0,-1.8,4.9*,5.0*
CC(C)=CC(=O)NCC1CCN(C(=O)C(=O)c2cc3ccccc3o2)CC1,x,x,x,1.2,x
O=[N+]([O-])c1ccc(O)c(C=Nc2cccc3ncccc23)c1,3.1,-14.0,-3.2,5.2*,3.2
CCOCCCNC(=O)/C(C#N)=C/c1ccc(C)o1,-3.3,-4.5,3.8,7.0*,3.5
